Variants at the floor of the assay were thinned out.
B1: tRNA (parent)
chain: GUUCCGUUGGCGUAAUGGUAACGCGUCUCCCUCCUAAGGAGAAGACUGCGGGUUCGAGUCCCGUACGGAACG

Variants of: B1
Assay: yeast fitness relative to wild type (ratio to wild type); higher = fitter; tRNA-Arg(CCU), competitive growth, 37 C, YPD
Outline: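 Gene amplicons from the start population and from each of six end populations were read by 100-nucleotide paired-end sequencing. Those end populations came from pooled Saccharomyces cerevisiae strains carrying tRNA-Arg(CCU) gene variants at the native locus, competed in YPD at 37°C for 24 hours. Fitness relative to wild type was worked out from changes in genotype frequencies. Genotypes needed ≥ 100 starting reads, and estimates < 0.5 were set to 0.5.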

Variant | yeast fitness
C24U A57C C61U | ≤ 0.5
C24G A40G C66U | 0.515
C22U U26C | 0.667
C24G C29G C33A G48A C55G G68C | ≤ 0.5
C24U G41C | 0.847
G23U C24G C27U | ≤ 0.5
C24G C30G C34G A70G | ≤ 0.5
C24G C33G A36C A37C G41A A42C A65U | ≤ 0.5
G23C A42G A69G A70C | ≤ 0.5
C24A C31U U53A | 0.786
C24A U26G C30G A43U C62U | 0.549
G23A C30G | 0.527
C24G A45U U54A | ≤ 0.5
G23A C46U A65C | 0.54
C24G A43G U47A U53A | ≤ 0.5
G23C G51C | ≤ 0.5
C24A A70U | 0.596
C24U C49G G63A A69C | ≤ 0.5
C24G C27A U32C U64A | ≤ 0.5
C22U G52A C61U | ≤ 0.5
C24U A37C G50C A69U | ≤ 0.5
C24U C30G C46G G52A G58A | 0.559
G23C C30G C46U A65G A70U | 0.63
C24A A42C G67C A70U | ≤ 0.5

Variant | yeast fitness
C24A A42C U64C | ≤ 0.5
C24U A36C A43U C61U | ≤ 0.5
C24A G51A | 0.53
G23C C31A A36U | ≤ 0.5
C24A U59G C62U | ≤ 0.5
G23C C30G G39C | 0.501
C24G C30G C66U | ≤ 0.5
C24A C27A U28A G67U | ≤ 0.5
C24G U54C G67C | ≤ 0.5
C24G A37G U59A C62A G67A | ≤ 0.5
C24G A37C C49U | ≤ 0.5
C24A C33A C46U | 0.534
C24U C31G C60A U64C | ≤ 0.5
C24U C29U C49G | ≤ 0.5
G23C C24A C30G A40U U47A G51C C66A A69U | 0.525
C24U A45C | 0.971
G23C G68A | 0.719
G23C G68U | 0.64
C24U G58A C60G | 0.897
C24A U26C | 0.678
C24A A42C U47A G63C A69C | ≤ 0.5
C22U U59A C61G | 0.547
C24G C29G G39C C55A | 0.592
C24A C33U C62U | ≤ 0.5

Variant | yeast fitness
C24G G38A G44C | ≤ 0.5
C22U U28G A45G A65G | ≤ 0.5
C22U G52A C55A A69C | ≤ 0.5
C24G U35A A40C G52A C60A C61G | ≤ 0.5
G23C C31U G48A C49U | ≤ 0.5
G23C G41A A45C A65C | 0.583
C24U C46A A69G | 0.996
C22U U28C U54A A69U | ≤ 0.5
G23C G39C | 0.53
C24A U64C | 0.706
C24G G50C A70G | ≤ 0.5
G23A C29G U32G C34G A36G C62U | ≤ 0.5
G23A A40G A45C | ≤ 0.5
C24G A65C | 0.648
C24U A42U G52C | 0.578
C24A C27A U28A C55G | ≤ 0.5
C24U C30U | 0.744
C24A C30U | 0.538
G23C G50A | 0.726
G23C U28G A42C G52C | ≤ 0.5
C24G U64A C66A | ≤ 0.5
C24G C33A A70C | ≤ 0.5
C22U U32C | 0.902
C24G A65U G67C | ≤ 0.5

Variant | yeast fitness
C24G A37U C49U U59A | ≤ 0.5
C24G A37G U47C U59A G67A | ≤ 0.5
C24G A40U | 0.542
C24U C33U C34G A40U G67A | 0.541
C24U A45C U47A G63A | ≤ 0.5
G23A C62U A65C | 0.582
G23A U47C C55U A69C | ≤ 0.5
C24A C62A | 0.598
C24U A42C | 0.994
C24U G67A | 0.913
G23A A43U C62U | 0.751
C24G C31G | 0.773
C24G A42G A57G | ≤ 0.5
C24U G38A | 0.819
C24A C60U C61G G67A | 0.614
C24G A42C C55A U59A A70U | ≤ 0.5
C24G C31U C61A | ≤ 0.5
C24U C49A G67A | 0.547
C24U C49A G67C | 0.527
G23C U32A C61U | ≤ 0.5
C22U U28A C55G A57C | ≤ 0.5
C24U G44A C60U C62A | ≤ 0.5
C24U C31A G56C | 0.544
G23U A43U C55G | ≤ 0.5

Variant | yeast fitness
C24G C34G A43U | ≤ 0.5
G23C C27G A45G G52A | 0.57
C24G C34G A36G U53A | ≤ 0.5
G23A C29U C60U A65U | ≤ 0.5
G23A U26A G50C U53C | ≤ 0.5
C22U U47A A70G | 0.536
G23C A42C A43C | 0.575
C24U C34U C66U | 0.58
C24G G44A C46U U53C C62U | ≤ 0.5
G23A A43C U59A | 0.639
C24U C31U A40C A57C C61A G67A | ≤ 0.5
G23A U54A G67A | ≤ 0.5
C24G U59A A70U | ≤ 0.5
G23A A36U G39C G68A | ≤ 0.5
G23C U54C C66U | ≤ 0.5
C24G C34U A45C | ≤ 0.5
C24A A42C | 0.713
C24U C60U | 0.797
C24G C55G C66U | ≤ 0.5
C24A A40C A69C | ≤ 0.5
C24G G41A | 0.619
C24U A45C G63A | 0.601
C24U C46A C62A A69C | 0.573
G23C C34U U47A G58C G67U | 0.533

Variant | yeast fitness
C24G C62U A65G | 0.558
C24G G39A A70C | ≤ 0.5
G23C A45U A65C | ≤ 0.5
C24A G63C A69C | 0.621
C24U C46A A57G | 0.749
G23C A36G | 0.625
G23C A36C | ≤ 0.5
C24G C27G C62A | 0.622
C24U U26G C30U G39C G67A A69U | ≤ 0.5
C24G U59A | 0.552
G23C C29G A43U G50A A65C | 0.542
C24G C31U C34U C49U A69C | ≤ 0.5
C22U G52C | 0.537
G23U A57U | 0.614
C24G C49U C55G G58A | 0.764
C24A A43C A69U | ≤ 0.5
C24A A42G G63A U64A | ≤ 0.5
C24G C60U G63A | ≤ 0.5
C24U G56A C60A | 0.594
G23A U59A | 0.791
C24A C29U C30U | ≤ 0.5
C22U G63A | 0.81
C24G C55G C62U | ≤ 0.5
C24U C29A C33U | ≤ 0.5

Variant | yeast fitness
G23A C31A A69C | ≤ 0.5
G23C C33U A57U G67A | 0.512
G23C A37G A69C | 0.548
C24U G58A | 0.988
C24G A36G A65U G68C | ≤ 0.5
C24A C49U C55U | ≤ 0.5
C22U U35C C55A C66U | ≤ 0.5
G23C C29G G67U A69C | ≤ 0.5
C24G A36G C55G | ≤ 0.5
C24A G48A U53G G63C | ≤ 0.5
C24U A37G A43G | 0.516
G23C G39C G50A G68C | ≤ 0.5
C24U C49U U59G G67U | ≤ 0.5
C24G C33G G50U U59C | ≤ 0.5
C24A C31U G51A C62A | ≤ 0.5
G23A C27G C55G | ≤ 0.5
C22U U59C | 0.778
C24U C30A C60U | ≤ 0.5
C24G G48A | 0.588
C24G G41C G68C | 0.592
C24A C34U A43U C49G C62G | ≤ 0.5
C24A G39A | 0.66
G23C U28C C29U A69C | ≤ 0.5
